Tests used:
P388 = assay: Cytotoxicity against mouse P388 cells; format: functional; conditions: read-out: ED50 (the source's name)
Procedure, shortened: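 P-388 mouse lymphocytic leukemia cells supplied by an academic lab (Purdue); in vitro cytotoxicity assay run by a previously described procedure; ED50 reported in µM; mithramycin included as positive control.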

HT-29 = assay: Cytotoxicity against human HT29 cells; format: functional; conditions: read-out: ED50 (the source's name)
Procedure, shortened: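 HT-29 human colon adenocarcinoma cells obtained from ATCC; in vitro cytotoxicity assay run by a previously described procedure; value given as ED50 in µM; mithramycin run as positive control.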

Row | Structure (SMILES) | EC50 (P388) | EC50 (HT-29)
1 | CC(C)CCC(=O)[C@@H](C)[C@H]1CC[C@H]2[C@@H]3CC[C@H]4CC(=O)C=C[C@]4(C)[C@H]3CC[C@]12C | 8.93 µM | 9.03 µM
2 | CC1=CC(=O)[C@@H]2[C@@H]3[C@H](C(C)C)CC[C@@]2(C)[C@@H]13 | > 50 µM | > 50 µM
3 | C=C1C[C@H](O)[C@@H]2[C@@H]3[C@H](C(C)C)CC[C@@]2(C)[C@@H]13 [CERVICOL] | > 50 µM | > 50 µM
4 | CC(C)C/C=C/[C@@H](C)[C@H]1CC[C@H]2[C@@H]3CC[C@H]4CC(=O)C=C[C@]4(C)[C@H]3CC[C@]12C [DENDRONESTERONE A] | 9.84 µM | > 100 µM
5 | C=C(CC[C@@H](C)[C@H]1CC[C@H]2[C@@H]3CC[C@H]4CC(=O)C=C[C@]4(C)[C@H]3CC[C@]12C)C(C)C [DENDRONESTERONE B] | > 100 µM | > 100 µM
6 | CC(C)C/C=C/[C@@H](C)[C@H]1CC[C@H]2[C@@H]3CCC4=CC(=O)C=C[C@]4(C)[C@H]3CC[C@]12C [DENDRONESTERONE C] | > 100 µM | > 100 µM
7 | CC1=C[C@H](O)[C@@H]2[C@@H]3[C@H](C(C)C)CC[C@@]2(C)[C@@H]13 [ISOLEMNALOL] | > 50 µM | > 50 µM
8 | C=C1[C@H](O)C[C@@H]2[C@@H]3[C@H](C(C)C)CC[C@@]2(C)[C@@H]13 [LEMNALOL] | 16.3 µM | 10.5 µM
9 | CO[C@H](C(=O)[C@@H](O)[C@@H](C)O)[C@@H]1Cc2cc3cc(O[C@H]4C[C@@H](O[C@@H]5C[C@@H](O)[C@H](O)[C@@H](C)O5)[C@H](O)[C@@H](C)O4)c(C)c(O)c3c(O)c2C(=O)[C@H]1O[C@H]1C[C@@H](O[C@@H]2C[C@@H](O)[C@@H](O[C@@H]3C[C@](C)(O)[C@H](O)[C@@H](C)O3)[C@@H](C)O2)[C@H](O)[C@@H](C)O1 [PLICAMYCIN] | 0.15 µM | 0.21 µM
